For data set [1], the system named is CD34-positive normal hematopoietic progenitor cells. The experiment in a line: Viability of CD34-positive normal bone marrow progenitor cells. In kind it is cell-based. As to conditions: 72 hours, with stem cell factor and thrombopoietin. The gist of the method:
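Purchased CD34-positive normal bone marrow progenitor cells were cultured with stem cell factor and thrombopoietin, without or with various concentrations of test compound, for 72 hours. Jurkat cells were treated in parallel as a control. Viability was measured by MTT reduction as a percentage of untreated controls. Values are mean ± S.D. of three independent experiments, compared by one-way ANOVA with Bonferroni post-hoc test.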

The test system of data set [2] is mitogen-activated normal T-lymphocytes. The experiment in a line: Viability of mitogen-activated normal T-lymphocytes. In kind it is cell-based.
A short description of data set [3]: Pharmacokinetic study, plasma and brain concentrations by LC-MS/MS. In kind it is in vivo, NOD/SCID mice. As to conditions: for Brain/Plasma ratio / AUC / Brain concentration at 0.5 h / Plasma concentration at 0.5 h / T1/2 / nAUC (dose-normalized AUC): NOD.CB17-PrkdcSCID/J mice, single intraperitoneal injection, 50 mg/kg, n = 3; for Brain/Plasma ratio: 0.5 h.
A further data set concerns T-ALL cells. The experiment in a line: Subcutaneous T-ALL xenograft. The class given is in vivo, NOD/SCID mice. Conditions: for side effects / size of subcutaneous tumors: intraperitoneal injection at 50 mg/kg, 3 times a week.
For data set [4], the system named is MOLT4 cells. In kind it is in vivo, NOD/SCID mice. Conditions: for effect on CNS leukemia: murine xenotransplant model, histopathological examination / imaging.
A further data set concerns Jurkat cells. The experiment in a line: Systemic T-ALL, tail-vein injection of luciferase-expressing Jurkat cells. The class given is in vivo, NOD/SCID mice. Conditions: S2157 50 mg/kg, OG-L002 12.5 mg/kg (its MTD), twice a week for 3 weeks.
In data set [5] the test system is MOLT4 cells. The experiment in a line: Isobologram / combination index analysis with anti-leukemic drugs. The class given is cell-based, human. As to conditions: 72 hours. The gist of the method: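 MOLT4 cells exposed to each of several anti-leukemia drugs, without or with the test compound, for 72 h to generate dose-response curves for each combination. Combination index calculated by the Chou–Talalay method; CI <1.0 taken as synergism. Mean ± S.D. from three independent experiments.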

The subject of another data set is primary T-ALL cells. Briefly: Combination with anti-leukemic drugs in primary T-ALL cells. In kind it is cell-based, human.
For data set [6], the system named is ZEB2-positive ETP-ALL cell lines such as Loucy and PEER. The experiment in a line: Efficacy in relation to ZEB2 expression in T-ALL and ETP-ALL cell lines. The class given is cell-based, human.
The conditions of data set [7]: for changes in complete blood count, liver and kidney functions, histopathological examination of some organs: NOD/SCID mice treated with up to 150 mg/kg.
Another data set has as its system T-ALL cell lines. In kind it is cell-based, human. As to conditions: read-out: IC50 values, 72 hours of culture. The gist of the method:
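Human T-ALL cell lines (CEM, Jurkat, MOLT4, Loucy, PEER) were cultured with a range of test compound concentrations for 72 hours. IC50 was calculated from the dose-response curves. Values are means ± S.D. of three independent experiments, compared by one-way ANOVA with Tukey's multiple comparison test.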

In data set [8] the test system is murine genetically engineered T-ALL and human T-ALL cell lines such as MOLT4, Jurkat, HPB-ALL and KARPAS45. Conditions: cited from earlier work.
The test system of the next data set is T-ALL. As to conditions: read-out: IC50 values; cited from earlier work.
[9] abbreviates: single intraperitoneal injection at 50 mg/kg, NOD/SCID and ICR mice.

The values below come from paper PMC6397674 (Clinical cancer research : an official journal of the …, 2018).

Some results are limits rather than exact numbers.

Broadly, the AUC is the area under the concentration-time curve, a measure of exposure. `CN1CCN(C(=O)CN[C@@H]2C[C@H]2c2cc(F)cc(F)c2OCc2ccccc2)CC1.Cl` [S2157]: the “viability of CD34-positive normal hematopoietic progenitor cells” value in data set [1] is “did not affect the viability”. Further, in data set [2], the “viability of mitogen-activated normal T-lymphocytes” value is given as “modestly inhibited”. In data set [3], the Brain/Plasma ratio worked out at 13.0 ± 6.26, the exposure (AUC) was found to be 5.75 ± 3.67 µM·h, the “Brain concentration at 0.5 h” value worked out at 64.0 ± 3.46 µmol/kg and the “Plasma concentration at 0.5 h” value amounted to 5.71 ± 2.47 µM. Also, in data set [3], the T1/2 came to 0.88 ± 0.04 h and the “nAUC (dose-normalized AUC)” value was 0.11 ± 0.07 µM·h. Besides, in data set [3] (setting [9]), the “brain/plasma concentration ratio relative to S2116” value was above 75 fold and the “maximal brain concentration relative to S2116” value was “approximately 50 fold”. Also, in the data set with T-ALL cells, the side effects entry is “negligible side effects, such as moderate leukocytosis and thrombocytopenia without bleeding tendency”; the “size of subcutaneous tumors” value was “less than 20 % of that in the untreated control”. In the data set with MOLT4 cells [4] (50 mg/kg ip twice a week, log-rank test, P = 0.0246), the “hazard ratio against untreated mice, single agent” value is recorded as 0.2371. In addition, the “hazard ratio against untreated control, combination with dexamethasone” value with MOLT4 cells [4] (S2157 50 mg/kg ip twice a week plus dexamethasone 10 mg/kg ip 5 times a week) was determined as 0.1787. Besides, the neurotoxicity entry in the data set with MOLT4 cells [4] (murine xenografts) is given as “without detectable neurotoxicity”. The “effect on CNS leukemia” value in the data set on MOLT4 cells [4] is reported as “CNS leukemia nearly disappeared”. Moreover, the “growth of MOLT4 cells (bioluminescence)” value in the data set with MOLT4 cells [4] (twice-per-week injection at either 30 mg/kg or 50 mg/kg) was “almost completely suppressed the growth of MOLT4 cells in most but not all mice”. Also, in the data set with Jurkat cells, the “anti-leukemic activity in Jurkat-transplanted mice” value is recorded as “therapeutic benefit of S2157 including the eradication of CNS disease”. In addition, in the data set on MOLT4 cells [5], the “combined effect with 4-hydroxycyclophosphamide (4-OHCY)” value is recorded as “additive”, the “combined effect with L-asparaginase” value is listed as “synergistic”, the “combined effect with bortezomib” value is “additive” and the “combined effect with dexamethasone” value is on record as “synergistic”. Besides, in the data set with primary T-ALL cells, the “combined effect with L-asparaginase” value was “synergy” and the “combined effect with dexamethasone” value is recorded as “synergy”. Further, in data set [6], the “efficacy in ZEB2-positive ETP-ALL cell lines” value is recorded as “relatively ineffective”. In addition, the “changes in complete blood count, liver and kidney functions, histopathological examination of some organs” value in [7] was “no obvious changes were observed”.

In general, IC50 refers to the concentration that gives 50% inhibition. Consider `N[C@@H]1C[C@H]1c1cc(F)cc(F)c1OCc1ccccc1` [S2101], for which, in the data set with T-ALL cell lines, the half-maximal inhibitory concentration (IC50) is at least 20 µM.

Regarding `O=C(O)c1ccc(CN2CCC(CN[C@@H]3C[C@H]3c3ccccc3)CC2)cc1` [GSK2879552], in [8], the pro-apoptotic activity entry is “failed to show pro-apoptotic activity”.

In the case of `N[C@H]1C[C@@H]1c1ccc(-c2cccc(O)c2)cc1` [OG-L002, reference compound], in the data set with T-ALL cell lines, the IC50 is at least 20 µM. Further, the “anti-leukemic activity in Jurkat-transplanted mice” value with Jurkat cells is “failed to show anti-leukemic activity”. For the same molecule, the “maximum tolerated dose (MTD)” value in [7] (NOD/SCID mice, intraperitoneal injection) came out at 12.5 mg/kg. In data set [7] (NOD/SCID mice, intraperitoneal injection, unknown causes), the “dose after which recipients died immediately” value is on record as at least 25 mg/kg.

Turning to `Cn1cc(C(=O)Nc2ccc([C@@H]3C[C@H]3NCC3CC3)cc2)cn1` [T-3775440], the IC50 in the data set on T-ALL is above 10 µM.

`Cl.N[C@H]1CCN(C(=O)CN[C@@H]2C[C@H]2c2cc(F)cc(F)c2OCc2ccccc2)C1` [S2116]: in [1], the “viability of CD34-positive normal hematopoietic progenitor cells” value is listed as “did not affect the viability”. In addition, in [2], the “viability of mitogen-activated normal T-lymphocytes” value is “modestly inhibited”. Also, in data set [3], the Brain/Plasma ratio is listed as 0.17 ± 0.03, the exposure (AUC) is 41.78 ± 8.66 µM·h, the “Brain concentration at 0.5 h” value came out at 1.35 ± 0.39 µmol/kg and the “Plasma concentration at 0.5 h” value was determined as 8.17 ± 2.80 µM. Further, in data set [3], the T1/2 is recorded as 10.88 ± 2.97 h and the “nAUC (dose-normalized AUC)” value is 0.84 ± 0.17 µM·h. In the data set on T-ALL cells (MOLT4-inoculated NOD/SCID mice), the “overall survival of MOLT4-inoculated mice” value is on record as “significantly prolonged”. Further, in the data set with T-ALL cells, the side effects entry is “negligible side effects, such as moderate leukocytosis and thrombocytopenia without bleeding tendency”; the “size of subcutaneous tumors” value is recorded as “less than 20 % of that in the untreated control”. The “effect on CNS leukemia” value with MOLT4 cells [4] is reported as “failed to eradicate CNS disease”. Besides, in the data set with MOLT4 cells [5], the “combined effect with L-asparaginase” value is “synergistic”, the “combined effect with cytosine arabinoside” value is reported as “additive” and the “combined effect with dexamethasone” value is on record as “additive”. Moreover, the “efficacy in ZEB2-positive ETP-ALL cell lines” value in data set [6] is “relatively ineffective”. In data set [7], the “changes in complete blood count, liver and kidney functions, histopathological examination of some organs” value is “no obvious changes were observed”.
